Experimental data published in ChEMBL document CHEMBL2321707, “Synthesis, SAR study, and biological evaluation of a series of piperazine ureas as fatty acid amide hydrolase (FAAH) inhibitors” (Bioorg Med Chem, 2013).

Assay: Drug level in rat brain at 0.1 mg, iv at 1 hr
Assay type: ADME, organism-based
Conditions: read-out: Drug uptake
In short: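 Rats given 0.1 mg/kg i.v.; brain homogenized 1 h after dosing and compound concentration measured in tissue.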

Row | SMILES | concentration at 1 h [ng/g]
1 | Cc1noc(NC(=O)N2CCN(c3nc(-c4ccccc4)cs3)CC2)c1C | 23
2 | Cc1noc(NC(=O)N2CCN(c3nc(-c4ccc(F)cc4F)cs3)CC2)c1C | 82
3 | Cc1noc(NC(=O)N2CCN(c3nc(-c4ccccc4F)cs3)CC2)c1C | 103

The next lines start with the values.

Row | concentration at 1 h [ng/g] | SMILES
4 | 12 | Cc1noc(NC(=O)N2CCN(c3nc(-c4cccc(F)c4)ns3)CC2)c1C
5 | 4.6 | Cc1noc(NC(=O)N2CCN(c3nc(-c4ccccc4F)ns3)CC2)c1C
6 | 101 | Cc1noc(NC(=O)N2CCN(c3nc(-c4cccc(F)c4)cs3)CC2)c1C
7 | 132 | Cc1noc(NC(=O)N2CCN(c3nc(-c4ccc(F)cc4)cs3)CC2)c1C
8 | 25 | Cc1noc(NC(=O)N2CCN(c3nc(-c4ccccc4)ns3)CC2)c1C
9 | 17 | Cc1noc(NC(=O)N2CCN(c3nc(-c4ccc(F)cc4)ns3)CC2)c1C

Assay: Bioavailability in rat
Assay type: ADME, organism-based
Conditions: in vivo
In short: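 Rat cassette dosing, 1 mg/kg po.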

Row | bioavailability [%] | SMILES
10 | 5 | O=C(Nc1noc2ccccc12)N1CCN(c2nc(-c3ccccc3)ns2)CC1
